Consider 18 compounds from PubChem BioAssay.

A number with no mark means an inactive call. Results filed as inconclusive are left out. Calls of active or inactive are those of the source.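 The calls were made as follows, unless noted: active = growth inhibition above 25% in both replicates, a cutoff set 3 SD above the mean; inconclusive = above 25% in only one replicate; inactive = the rest.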

Assay [1] in a line: S. cerevisiae growth inhibition in permissive medium (OD615), pilot counter-assay for S. cerevisiae lifespan shortening project, permissive growth control (AID 705). Conditions: OD615, 24 h, at 10 µM, stronger effect = higher value. An outline of the steps:
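Material: engineered DeaD yeast; Compound: one dose 10 µM, DMSO 0.25% final; Detection: absorbance (optical density) at 615 nm; Buffer or medium: permissive raffinose/galactose medium; Timing: 24 h exposure, 30 °C.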

A short description of assay [2]: S. cerevisiae growth inhibition in restrictive medium, OD615, pilot screen, restrictive growth control, yeast lifespan reduction project (AID 706;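 active = growth inhibition above a set limit, 3 SD over mean compound inhibition, in both replicates, cut at about 43% in these data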;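 also: modified DeaD lifespan yeast strain shifted to restrictive glucose medium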). As to conditions: OD615, 48 h, at 10 µM, stronger effect = higher value. An outline of the steps: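 Buffer or medium: restrictive glucose medium (CSMM-D); test system: modified S. cerevisiae; doses: single dose of 10 µM compound final, 0.25% DMSO; schedule: 48 h compound exposure at 30 °C; detection: absorbance (optical density) measured at 615 nm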

A short description of assay [3]: doxorubicin toxicity protection in MRP-1 cells – H69AR cells, CellTiter-Glo, duplicate, MRP-1 activator project, pilot screen (AID 807;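 active = viability increase at or above a cutoff of the median across tested compounds plus 3 SD, cut at about 8.5% in these data, passing the limit was not always enough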;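 also: compound pretreatment 18-22 h then 72 h combined with doxorubicin; 0% = doxorubicin alone and 100% = vehicle without doxorubicin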). Conditions: H69AR viability with doxorubicin, CellTiter-Glo luminescence; at 10 µM; stronger effect = higher value. For orientation: ATP-based viability assays read luminescence as a measure of living cells.
A short description of assay [4]: viability of HCT116 without oncogenic beta-catenin – human colon tumor cells, pilot screen (AID 823;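 active = cell viability at or below a set limit in both duplicate runs, the limit being the all-compound median minus 4 SD, cut at about 23% in these data, passing the limit was not always enough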;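 also: 0% = wells killed by 20 µM Hyamine and 100% = untreated DMSO cell wells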). As to conditions: HCT116 beta-catenin knockout viability, CellTiter-Glo, 60 h; at 10 µM; stronger effect = lower value.
The nature of assay [5]: viability of PTEN-null HCT116 cells – cell-based, HCT116 clonal line, CellTiter-Glo, pilot screen (AID 824;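 active = viability at or below 27.92% in each of two runs, the all-compound median minus 4 SD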;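 also: 0% = 20 µM Hyamine control and 100% = vehicle cell control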). As to conditions: HCT116 PTEN-deleted viability, 60 h, at 10 µM, stronger effect = lower value.
Assay [6] can be described thus: RAM pathway blockade in budding yeast – dse1pr::URA3 reporter, 5-FOA selection, pilot screen (AID 869;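 active = inhibition over a set limit, the all-compound mean plus 3 SD, in both replicate runs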;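 also: 0% = DMSO wells with no growth and 100% = 10 µM 1-NA-PP1 with full growth; RAM network block rescues cells from 5-FOA so hits raise OD615 growth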). Conditions: S. cerevisiae dse1pr::URA3 5-FOA growth, OD615, 2 d; at 10 µM; stronger effect = higher value; strain carries analog-sensitive mutant Cbk1 kinase.
Assay [7] is described as follows: RAM signaling pathway blockade in yeast – S. cerevisiae, Pdr1DBD-CYC8 efflux-inhibited sensitized strain, primary screen (AID 1298;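 active = RAM network inhibition above 8.4% in each of two replicates, 3 SD over the compound average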;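 also: 0% = DMSO untreated cells without growth and 100% = 10 µM 1-NA-PP1 full growth; higher means more yeast growth rescued from 5-FOA killing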). Conditions: S. cerevisiae cbk1-as DSE1-URA3 strain, 5-FOA growth OD615, 2 d; at 50 µM; stronger effect = higher value.

For orientation: viability means a read-out of living cells in per cent, often relative to untreated cells. The term inhibition denotes the relative decrease from the control value, in per cent. As to `COc1ccc(OC)c(NC(=O)COC(=O)c2ccc(S(=O)(=O)N3CCOCC3)cc2)c1`, the values for the growth inhibition in assay [1] and in assay [2] were -3.99% and 1.01%, respectively. In assay [3], the viability increase is -1.17%. Moreover, the figures for the viability in assay [4] and in assay [5] were 94.5% and 91.9%, respectively. The inhibition in assay [6] is 2.73%. The RAM network inhibition in assay [7] is 5.32%.

As for `COC(=O)C1=C(C)N=c2s/c(=C3\C(=O)Nc4ccccc43)c(=O)n2C1c1ccccc1` (stereo unspecified), the growth inhibition in assay [1] was -2%; in assay [2], -1.65%. Moreover, the viability increase in assay [3] is -4.83%. Moreover, the figures for the viability in assay [4] and in assay [5] were 92.3% and 91.6%, respectively. Moreover, in assay [6], the inhibition was 1.77%. Besides, the RAM network inhibition in assay [7] was 3.17%.

For `CSc1cccc(NC(=O)CN(c2cc(C)ccc2C)S(C)(=O)=O)c1`, the growth inhibition in assay [1] is -4.02%; in assay [2] it was -2.52%. For the same compound, the viability increase in assay [3] is -3.54%. Moreover, the viability is 77.4% in assay [4] and 79.8% in assay [5]. Besides, in assay [6], the inhibition was -0.95%. In addition, the RAM network inhibition in assay [7] is 1.46%.

In the case of `COc1ccc(NC(=O)CN(c2cc(C)cc(C)c2)S(=O)(=O)c2c(C)noc2C)cc1`, the results for the growth inhibition in assay [1] and in assay [2] were -19.1% and -14.2%, respectively. For the same compound, in assay [3], the viability increase is -2.45%. The results for the viability in assay [4] and in assay [5] were 95.2% and 101%, respectively. Further, in assay [6], the inhibition was 0.19%. For the same compound, the RAM network inhibition in assay [7] was 2.39%.

For the compound `CCOc1ccccc1Nc1cc(C)nc2nc(C)nn12`, the growth inhibition was -11.9% in assay [1] and -9.62% in assay [2]. The viability increase in assay [3] is -2.37%. Besides, the results for the viability in assay [4] and in assay [5] were 104% and 97.2%, respectively. Also, the inhibition in assay [6] is 1.67%. For the same compound, in assay [7], the RAM network inhibition was -1.47%.

As for `Cc1nc2ncnn2c(C)c1Cc1ccc(Cl)cc1F`, the growth inhibition in assay [1] is -9.96%; in assay [2], -18.8%. Also, in assay [3], the viability increase was -1.72%. Also, the results for the viability in assay [4] and in assay [5] were 95.7% and 92.2%, respectively. Besides, the inhibition in assay [6] is 0.26%. Also, the RAM network inhibition in assay [7] is 6.16%.

Regarding `COC(=O)C(C)Sc1nnc(Cc2cc(=O)[nH]c(=O)[nH]2)n1-c1ccc(Cl)cc1` (stereo unspecified), the growth inhibition in assay [1] was -13.7%; in assay [2] it was -7.63%. In addition, the viability increase in assay [3] is -1.15%. The viability in assay [4] is 104%; in assay [5], 95.6%. For the same compound, the inhibition in assay [6] was 1.97%. For the same compound, the RAM network inhibition in assay [7] was 1%.

`CCOc1cccc(C(=O)Nc2cccc(-c3nnc(-c4ccccc4)o3)c2)c1`: the figures for the growth inhibition in assay [1] and in assay [2] were -8.09% and 6.69%, respectively. For the same compound, the viability increase in assay [3] was -3%. For the same compound, the viability in assay [4] is 51.9%; in assay [5] it was 48.5%. Besides, the inhibition in assay [6] was 0.02%. For the same compound, the RAM network inhibition in assay [7] is 2.46%.

Take `Cc1nc(-c2ccc3c(c2)OCO3)cs1`: the growth inhibition in assay [1] was -3.71%; in assay [2], -1.42%. Moreover, the viability increase in assay [3] is 0.2%. Besides, the viability in assay [4] is 102%; in assay [5], 101%. Also, in assay [6], the inhibition is 1.68%. In addition, the RAM network inhibition in assay [7] was 2.38%.

Regarding `COc1ccccc1C(=O)Nc1nnc(-c2ccc(F)cc2)o1`, the values for the growth inhibition in assay [1] and in assay [2] were -8.41% and -13.1%, respectively. Moreover, the viability increase in assay [3] is 0.01%. Further, the viability in assay [4] and in assay [5] was 101% in each case. Besides, the inhibition in assay [6] was 0.59%. In assay [7], the RAM network inhibition was 2.59%.

Take `CCOC(=O)C1CCCN(C(=O)c2cn(C)c3ccc(S(=O)(=O)N(C)C)cc3c2=O)C1` (stereo unspecified): the values for the growth inhibition in assay [1] and in assay [2] were -5.1% and -1.87%, respectively. The viability increase in assay [3] was 0.59%. The viability in assay [4] is 97.8%; in assay [5], 105%. Moreover, in assay [6], the inhibition is 0.48%. In assay [7], the RAM network inhibition is 6.85%.

Take `CCc1ccc(C2CC(c3ccc(C)cc3)Nc3nc(N)nn32)cc1` (stereo unspecified): the growth inhibition is -5.94% in assay [1] and -9.54% in assay [2]. The viability increase in assay [3] is 2.61%. Moreover, the viability was 106% in assay [4] and 93.6% in assay [5]. In assay [6], the inhibition is 2.66%. The RAM network inhibition in assay [7] is 8.09%.

For `Cc1nc2ccccc2c2oc(C(=O)NCCN3CCN(C)CC3)cc12`, the growth inhibition in assay [1] was -12.1%; in assay [2] it was -15.1%. Also, the viability increase in assay [3] was -1.69%. Also, the viability in assay [4] was 89.4%; in assay [5], 98.8%. For the same compound, the inhibition in assay [6] was 1.64%. For the same compound, in assay [7], the RAM network inhibition was 3.28%.

Regarding `O=C(NCc1cccnc1)C1CC(=O)N(c2ccc(F)cc2)C1` (stereo unspecified), the growth inhibition in assay [1] was -18%; in assay [2], -11.7%. The viability increase in assay [3] was 1.27%. For the same compound, the viability in assay [4] is 93.8%; in assay [5], 101%. Further, the inhibition in assay [6] is 0.485%. In addition, the RAM network inhibition in assay [7] was 2.83%.

On to `Cc1cc(C(=O)N2CCN(Cc3ccc4c(c3)OCO4)CC2)on1`, for which the values for the growth inhibition in assay [1] and in assay [2] were -6.71% and -10.4%, respectively. For the same compound, the viability increase in assay [3] was 0.9%. The figures for the viability in assay [4] and in assay [5] were 97.2% and 105%, respectively. Further, the inhibition in assay [6] is 1.79%. Besides, the RAM network inhibition in assay [7] is 2.8%.

Turning to `CCOc1ccc(N(CC(=O)Nc2ccccc2C)S(=O)(=O)c2c(C)noc2C)cc1`, the growth inhibition was 10.9% in assay [1] and 4.1% in assay [2]. Besides, in assay [3], the viability increase was -5.61%. For the same compound, the viability in assay [4] was 15.9% (active); in assay [5], 18.1% (active). Further, in assay [6], the inhibition was 2.38%. Also, the RAM network inhibition in assay [7] is -0.84%.

In the case of `CC1CCCCN1C(=O)CSCC(=O)Nc1nc(-c2cccs2)cs1` (stereo unspecified), the figures for the growth inhibition in assay [1] and in assay [2] were 2.07% and -3.92%, respectively. For the same compound, the viability increase in assay [3] is -4.62%. The viability in assay [4] is 99.2%; in assay [5], 94.6%. In addition, the inhibition in assay [6] is 0.505%. Further, in assay [7], the RAM network inhibition is 1.69%.

Take `Cn1cc(S(=O)(=O)CC(=O)Nc2ccc3c(c2)OCO3)c2ccccc21`: the growth inhibition was -1.92% in assay [1] and 4.48% in assay [2]. Moreover, the viability increase in assay [3] was -2.54%. The results for the viability in assay [4] and in assay [5] were 95.9% and 92.1%, respectively. In addition, the inhibition in assay [6] is 0.5%. For the same compound, the RAM network inhibition in assay [7] is 5.14%.
